# Experimental data of several laboratories.
# Each line is one published result; the experiments were not run side by side.
# Target: Casein kinase I isoform gamma-1 (CSNK1G1, Homo sapiens, UniProt Q9HCP0)
SMILES,test,conditions,measurement,value
C1=C/COCc2cc(ccc2OCCN2CCCC2)Nc2nccc(n2)-c2cccc(c2)COC/1,cell-free assay,0.1 µM,remaining signal,72%
C[C@H]1CC[C@H](n2c3cnccc3c3cnc(Nc4ccc5c(n4)CCN(C(=O)CO)C5)nc32)CC1,cell-free assay,1 µM,remaining signal,100%
C#Cc1cc(-c2cc(Nc3nc(N[C@@H](C)c4ccc(F)cn4)ncc3Cl)n[nH]2)ccc1C=O,"enzyme activity, inhibitor",0.2 µM,inhibition,4.78%
CO[C@@H]1[C@H](N(C)C(=O)c2ccccc2)C[C@H]2O[C@]1(C)n1c3ccccc3c3c4c(c5c6ccccc6n2c5c31)C(=O)NC4,"enzyme activity, inhibitor",1 µM,inhibition,0%
CC(C)S(=O)(=O)c1ccc2nccc(Nc3ccc4sc(C5CCCC5)nc4c3)c2c1,"enzyme activity, inhibitor",1 µM,activity vs control,96%
CN1CCN(C(=O)c2ccc(NC(=O)Nc3ccc(N(C)c4ccnc(Nc5ccc(CS(C)(=O)=O)cc5)n4)cc3)cc2)CC1,binding,1 µM,remaining binding,100%
CCCCC(=O)Nc1ccc(-c2ccc3ncn(CCC)c(=O)c3c2)cn1,"binding, competition with immobilised ligand",0.5 µM,remaining binding,100%
C=CC(=O)N1CCC[C@@H](n2nc(-c3ccc(Oc4ccccc4)cc3)c3c(N)ncnc32)C1,"enzyme activity, inhibitor",1 µM,inhibition,7%
Cc1cc(O)c(-c2ccc([C@@H](C)CN(C)C)cc2)c2c1[nH]c(=O)c1sccc12,"enzyme activity, inhibitor",0.1 µM,inhibition,-2.19%
